From PubChem
PTEN del growth: PTEN-deleted cell growth suppression. viability, % at 10 µM. HCT116 PTEN-null viability, CellTiter-Glo, 60 h; hits give low values. 1.2% of 140,000 active;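 active = viability at or below a set limit, 4 SD under the median of all tested compounds, cut at about 3.7% in these data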;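 note: PTEN knockout HCT116 line with beta catenin targeted HCT116 as companion control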
H69AR growth 86K: growth inhibitors of human H69AR lung tumor cells. H69AR lung tumor viability, ATP luminescence, 72 h; hits give low values. viability, % at 10 µM. 6% of 85,000 active. AID 598;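 active = viability at or below 40%; inactive = viability above 40%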;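 note: multidrug resistant small cell line overexpressing MRP-1 efflux transporter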
Lung fibro prol: blocks proliferation of human lung fibroblasts. 1.1% of 85,000 active. LL 47 human lung fibroblast viability, ATP luminescence; hits give low values. viability, % at 10 µM. AID 719;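 active = viability at or below 50% in the single dose screen; inactive = viability above 50%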;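 note: compound exposure lasted 72 h before the ATP readout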
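test system = LL 47 human lung fibroblasts | amount = 1,150 fibroblasts seeded per well | medium = 15% FBS in IMEM | times = overnight cell rest, 72 h compound treatment at 37 °C | measured by = CellTiter-Glo luminescence measuring cellular ATP | read-out = viability percentage against median untreated-cell control | benchmarks = cell-only wells, no compound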
HUVEC inhibit: blocks proliferation of human endothelial cells; 1.1% of 86,000 active; HUVEC proliferation, CellTiter-Glo luminescence, 72 h; hits give low values; AID 648; viability, % at 10 µM (by protocol);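 active = viability at or below 30%; inactive = viability above 30%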
HCT116 bCat-KO: beta-catenin-lacking colon tumor cell growth suppression; viability, % at 10 µM; AID 818; HCT116 beta-catenin knockout viability, CellTiter-Glo, 60 h; hits give low values; 1.5% of 140,000 active;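 active = viability at or under a set limit, the compound median less 4 SD, cut at about 6% in these data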
Hits are given with their value; - = inactive; . = not tested or not shown. This excerpt belongs to a sample that is enriched for hits.

SMILES	PTEN del growth	H69AR growth 86K	Lung fibro prol	HUVEC inhibit	HCT116 bCat-KO
O=[N+]([O-])c1cc(S(=O)(=O)c2ccc(N3CCCCC3)c([N+](=O)[O-])c2)ccc1N1CCCCC1	-	.	.	.	-
CC(C)c1ccc(N=c2c([N+](=O)[O-])nn(-c3ccc4c(c3)OCCO4)n2O)cc1	-	.	.	.	-
CCc1ccc(NC(=O)CSc2nc3n[nH]c(C)c3c(=N)n2-c2cccc(OC)c2)cc1	-	10	-	-	-
CCOC(=O)Nc1ccc2c(c1)Nc1ccccc1S2	-	-	-	-	-
O=C(c1ccco1)N1c2ccccc2Sc2ccccc21	-	.	.	.	-
CC(=O)Nc1ccc(NC(=O)CSc2nnc(-c3ccco3)n2Cc2ccco2)cc1	-	11.5	-	-	-
O=S(=O)(CCSc1ccccn1)c1nc2ccccc2s1	-	1.9	42.8	-	-
COc1c(Cl)ccc(Cl)c1C(=O)NC(=O)N1CCOCC1	-	-	-	-	-
Cc1ccc(/C=C/C(=O)c2ccccc(=O)c2O)c(C)c1	-	.	.	.	4.2
c1ccc(OCCOCCN2CCN(C(c3ccccc3)c3ccccc3)CC2)cc1	-	.	.	.	-
CSc1n[nH]c(NCc2cccs2)n1	-	-	-	-	1.2
Cc1cc(C)c2nc(N3CCCN(C(=O)c4ccco4)CC3)c(C#N)cc2c1	-	34.6	-	-	-
CC(NC(=S)Nc1c(Cl)cccc1OC(F)F)C(C)(C)C (stereo not drawn)	-	.	.	.	-
O=C(CSc1nnc(-c2ccco2)c(-c2ccco2)n1)Nc1ccccc1	-	-	-	-	-
O=[N+]([O-])c1ccc(Sc2nc3ccccc3o2)c([N+](=O)[O-])c1	1.4	0.2	0.9	2.6	1.9
COc1ccc2c3c(cccc13)NN=C2C	.	26	26	3.0	.
COC(=O)c1[nH]c2c(c1C)C(=O)CC(c1cccs1)C2 (stereo not drawn)	-	34.0	46.8	-	-
O=C1CC(Sc2nnc(-c3ccccc3O)o2)C(=O)N1c1ccccc1 (stereo not drawn)	-	1.7	2.4	-	-
O=c1c(Cl)nc2cc(Cl)ccc2n1CCNc1ncc(C(F)(F)F)cc1Cl	1.2	.	.	.	1.4
CCN1C(=O)/C(=C2\C=Cc3ccccc3N2CC)SC1=S	-	.	.	.	-
CN1CCN(c2ccc(Cl)cc2NC(=O)c2cccc(S(=O)(=O)N(C)C)c2)CC1	-	26	-	-	-
CCCC(=O)Nc1ccc2oc(-c3ccncc3)nc2c1	-	-	-	-	-
COc1ccc(OCCSc2nnc(C)n2-c2ccccc2)cc1	-	32	-	-	-
COC(=O)c1nnn(CC(=O)NC(=O)Nc2cccc(C)c2C)c1C(=O)OC	-	.	.	.	-
Fc1cccc(NC(=S)NCCCN2CCOCC2)c1	-	.	.	.	-
O=C(CSc1ccc(Cl)cc1)Nc1cccc(-c2nc3ccccc3[nH]2)c1	-	.	.	.	-
COc1ccc(C(=O)C(CN2CCOCC2)c2ccccc2)cc1 (stereo not drawn)	1.6	0.5	11.0	-	3.4
COc1ccc(/C=C/C(=O)Nc2ccccc2C(F)(F)F)cc1	-	.	.	.	-
O=C(CCN1C(=O)c2ccccc2C1=O)Oc1ccc2ccccc2c1	-	-	-	-	-
COc1ccc(CCC(=O)Nc2ccc(-c3noc(-c4ccc(OC)c(OC)c4)n3)cc2)cc1	-	-	-	-	-
